# Screening data (PubChem BioAssay)
# Only some compounds are listed: those with a hit (about 6.4% of all), similar ones and a draw of the others.
# HUVEC prolif 384 – inhibitors of HUVEC proliferation, primary screen, cell-based, 384-well; CellTiter-Glo luminescence, 72 h; stronger effect = lower value; viability, % at 10 µM (by protocol); 86,000 compounds, 1.1% hits; AID 648, 2007;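 active = viability at or below 30%; inactive = viability above 30%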;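 note: 100% = median luminescence of DMSO-only cell control wells on each plate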
# Jurkat tox 60K – cytotoxicity toward Jurkat T cells, primary screen, cytotoxicity control, cell-based, Jurkat E6.1, 60K MLSMR library. Jurkat E6.1 viability, ATP luminescence, 48 h. inhibition, % at 4 µM. 56,000 compounds, 1.2% hits. AID 463, 2006;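 active = inhibition above the mean inhibition of all tested compounds plus 3 SD, cut at about 28% in these data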
# Ecoli WT expand – growth inhibitors of wild-type E. coli, primary screen, strain BW25113, expanded library, OD600. growth inhibition, % at 100 µM. AID 710, 2007. OD600 absorbance. 98,000 compounds, 0.15% hits;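 active = growth inhibition above about 50% at one test dose, limit read from the data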;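 note: growth measured after 20 h incubation at 37 °C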
# H69AR inhibit – proliferation blockers of H69AR lung cancer cells, primary screen, cell-based, human, 86K library. H69AR lung tumor viability, ATP luminescence, 72 h; stronger effect = lower value. viability, % at 10 µM. 85,000 compounds, 6% hits. AID 598, 2007;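 active = viability at or below 40%; inactive = viability above 40%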;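 note: multidrug resistant small cell line overexpressing MRP-1 efflux transporter; 100% = mean luminescence of untreated control wells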
# tolC growth inh – growth inhibitors of E. coli tolC mutant, primary screen, strain BW25113 ΔtolC::kan, 384-well. 65,000 compounds, 2.2% hits. growth inhibition, % at 10 µM (by protocol). OD615;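 active = growth inhibition at or above a cutoff equal to the mean over every tested compound plus 3 SD, cut at about 60% in these data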;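 note: growth measured after 20 h incubation at 37 °C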
#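 Test system: tolC-deleted E. coli BW25113; medium: LB with kanamycin 50 µg/mL; compound: single-point testing at 10 µM; incubation: 20 h compound exposure of bacteria at 37 °C; signal: OD at 615 nm; evaluation: growth inhibition in percent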
# Fibroblast inh – antiproliferative effect on LL 47 fibroblasts – human, LL 47 cells, CellTiter-Glo luminescence, primary screen; LL 47 human lung fibroblast viability, ATP luminescence; stronger effect = lower value; viability, % at 10 µM; 85,000 compounds, 1.1% hits; AID 719, 2007;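 active = viability at or below 50% in the single dose screen; inactive = viability above 50%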;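 note: compound exposure lasted 72 h before the ATP readout; 100% = median luminescence of untreated cell-only wells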
#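 Material: human LL 47 lung fibroblast cells; quantity: 1,150 cells/well; medium: IMEM plus 15% FBS; doses: 0.1% DMSO in all compound wells; timing: overnight attachment after seeding, then 72 h compound exposure at 37 °C; detection: CellTiter-Glo luminescence; measure: % viability of median cell-only signal; controls: cell-only wells, no compound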
# Starred values were filed as active, the others as inactive; · = no result shown.
SMILES,HUVEC prolif 384,Jurkat tox 60K,Ecoli WT expand,H69AR inhibit,tolC growth inh,Fibroblast inh
Nc1nc(CSCCO)nc(Nc2ccc(F)cc2)n1,101,·,-1,99,·,97
COc1ccc(C2CC(c3ccc(Cl)cc3Cl)Nc3nc(N)nn32)cc1 (centres undefined),112,-8,10,98,26,91
COc1ccc(OC)c(N=C(C)C2=C(O)COC2=O)c1,86,·,-5,22*,-2,89
COCCn1c(CN2CCN(c3ccccc3F)CC2)nc2c1c(=O)n(C)c(=O)n2C,103,-5,·,103,-14,96
O=C(O)/C=C/C(=O)NNC(=O)c1ccccc1Br,·,·,3,·,·,·
CCCc1ccc(Oc2cn[nH]c2-c2ccc(O)cc2O)cc1,61,7,8,29*,100*,91
Cc1cc(C)c(S(=O)(=O)N(C2=NCCS2)S(=O)(=O)c2c(C)cc(C)cc2C)c(C)c1,103,·,·,22*,·,101
COc1ccc(OCc2nnc3n2N=C(c2ccc(OC)cc2)CS3)cc1,74,4,-10,30*,16,84
Clc1cccc(COn2c(-c3ccc(Cl)cc3Cl)nc3ncccc32)c1,68,·,-20,103,·,86
COC(=O)c1[nH]c2cc(C)ccc2c1NC(=O)CN1CCN(c2ccccc2OC)CC1,·,8,-5,·,38,·
CC(C)CNC(=O)c1c(N)n(/N=C/c2cccnc2)c2nc3ccccc3nc12,67,·,·,46,12,100
Cc1ccc2cc(CN(CC3CCCO3)C(=O)NC3CCCCC3)c(=O)[nH]c2c1C (centres undefined),83,4,8,28*,47,82
CC1CCN(C(=O)CSc2nnc(-c3cccnc3)n2C2CCCCC2)CC1,101,0,-2,26*,0,·
C[C@H](C(=O)C=[N+]=[N-])N1C(=O)c2ccccc2C1=O,101,-3,-11,96,-18,111
CCc1ccccc1NC(=O)CSc1nnc([C@@H]2CCCN2C(=O)OC(C)(C)C)o1,95,-2,12,2.1*,-5,95
COc1ccc(Cl)cc1N(C)C(=O)CCc1nc(-c2ccc(C)cc2)no1,92,8,-24,91,90*,92
CC(=O)Nc1nc2ccccc2n1CCN1CCOCC1,·,4,·,·,4,·
COc1ccc(/C=C/C(=O)c2c(O)cc(C)oc2=O)c(OC)c1,·,·,-11,·,·,·
Cc1cccc(Cn2c(=O)n(-c3ccc(CC(=O)NCc4ccco4)cc3)c(=O)c3sccc32)c1,89,·,1,20*,·,87
COCCNC(=O)Cn1c(=O)n(Cc2ccc(C(=O)NCc3ccco3)cc2)c(=O)c2ccccc21,99,9,·,88,-18,104
O=C(CSc1ncnc2sc3c(c12)CCCCC3)NCc1ccco1,59,38*,3,27*,11,71
COc1ccc(NC(=O)/C(Cl)=C(/Cl)S(=O)(=O)Cc2ccc(C)cc2)cn1,5.4*,·,1,94,·,2.3*
CCOC(=O)c1cccc(NC(=O)Nc2cc(OC)ccc2OC)c1,101,-1,4,81,83*,98
C=C(C)COc1ccc(-c2nc(N)nc(C)c2Oc2ccccc2OC)c(O)c1,94,5,-2,77,-19,89
COc1ccccc1S(=O)(=O)Cc1ccc(C(=O)NCc2cccnc2)o1,109,3,-7,94,-20,102
SMILES,HUVEC prolif 384,Jurkat tox 60K,Ecoli WT expand,H69AR inhibit,tolC growth inh,Fibroblast inh
O=S(=O)(NCc1cn2ccsc2n1)c1ccc(Oc2ccccc2)cc1,·,18,-5,·,1,·
C1=C(C(c2nnnn2C2CCCCC2)N2CCCCC2)COc2ccccc21 (centres undefined),60,4,-10,96,·,94
CN(C)S(=O)(=O)N(Cc1ccc(Br)cc1)c1ccccc1,101,5,8,98,88*,90
CCOc1ccc(-c2c[n+](=O)c3c(n2[O-])CCCC3)c(OCC)c1,92,·,-2,86,·,98
COc1ccc(OCCNS(=O)(=O)c2ccc3oc4ccccc4c3c2)cc1,·,·,-7,·,·,·
CCOCCOC(=O)C1=C(C)Nc2ccc(C)cc2S1,83,-1,3,87,-10,97
CCOC(=O)N1CCN(C(=O)c2ccc3c(=O)n(Cc4ccccc4OC)c(=S)[nH]c3c2)CC1,89,·,-7,34*,·,89
O=C(CSc1nc2ccccc2s1)Nc1nccs1,97,·,-3,97,·,91
COc1ccc(C(=O)c2oc3ccccc3c2NC(C)=O)cc1,106,·,-6,90,·,95
O=C(Cc1sc(-c2ccccc2Cl)nc1-c1ccccc1)Nc1ccccc1,66,·,-5,45,·,23*
CCc1nnc(NC(=O)CSc2nnc(-c3ccccc3NC(=O)c3ccccc3)o2)s1,87,0,-20,30*,3,59
CCOC(=O)c1nnn(-c2nonc2-n2cccc2)c1CCl,3.3*,·,9,1.5*,·,35*
c1ccc(Cn2nnc3c(N4CCC5(CC4)OCCO5)ncnc32)cc1,102,·,-4,93,17,96
CCc1nn(CC(=O)NCCCN(Cc2ccccc2)C(C)C)c(=O)c2cc3sccc3n12,82,-2,22,94,3,100
O=C(CN1/C(=C(/O)c2ccccc2)C(=O)c2ccccc2S1(=O)=O)c1ccccc1,87,·,8,28*,·,94
Cc1cc(Nc2ccccc2)nn1C(=O)c1ccc(Br)cc1,69,·,-11,29*,·,97
Cc1cccc(C(=O)NNC2=C(C(=O)C(F)(F)F)CCC2)c1O,37,·,5,25*,·,65
CCOC(=O)c1ccc(Oc2nc(OC)nc(N(C)C)n2)cc1,102,-2,-12,88,1,99
O=C(Cc1ccccc1)Nc1nc(=O)c2ccccc2s1,115,·,-2,98,·,114
COC(=O)c1ccc(N/C=C/C(=O)c2ccc(OC)c(OC)c2)cc1,·,·,-5,·,·,·
CCc1ccc(NC(=O)c2ccc3c(c2)C(=O)N(Cc2ccco2)C3=O)cc1,84,8,-3,62,-10,95
Nn1c(-c2cccs2)nc2sc3c(c2c1=O)CCCC3,69,11,-10,31*,31,84
O=C(Nc1nc2ccccc2s1)C1CCCN1S(=O)(=O)c1ccc(Cl)cc1 (centres undefined),94,17,-7,82,86*,96
Cc1ccc(Nc2nc(N)nc(CN3CCN(c4ccccc4)CC3)n2)cc1Cl,70,2,-1,44,77*,96
